# Most compounds without a hit are left out; they make up all but 1.8% or so of the library.
# HSV replic up – HSV replication enhancement; HSV replication augmentation in cells, fold increase; AID 1956; maximum fold increase; 220,000 compounds, 0.005% hits; in the data active = maximum fold increase above about 1.5; inconclusive = no clear call, values can overlap the other calls; tested in PC3 cells
# L929 necroptosis – blocks zVAD induced death of L929 cells; L929 zVAD necroptosis rescue, ATP luminescence, 24 h; with zVAD 60 µM; viability rescue, % at 10 µM; 220,000 compounds, 0.38% hits;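 active = activation, scaled between plate controls, above about 75%, limit read from the data; inactive = activation under that limit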;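 note: 0% = zVAD with DMSO and 100% = DMSO alone without zVAD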
# Furin inhibitor – inhibitors of human furin; P09958; purified furin, fluorogenic substrate cleavage; inhibition, % at 20 µM or 30 µM; 220,000 compounds, 0.061% hits; AID 463115; in the data active = inhibition above about 25%
# Target sequence (P09958 108-714 limits assumed): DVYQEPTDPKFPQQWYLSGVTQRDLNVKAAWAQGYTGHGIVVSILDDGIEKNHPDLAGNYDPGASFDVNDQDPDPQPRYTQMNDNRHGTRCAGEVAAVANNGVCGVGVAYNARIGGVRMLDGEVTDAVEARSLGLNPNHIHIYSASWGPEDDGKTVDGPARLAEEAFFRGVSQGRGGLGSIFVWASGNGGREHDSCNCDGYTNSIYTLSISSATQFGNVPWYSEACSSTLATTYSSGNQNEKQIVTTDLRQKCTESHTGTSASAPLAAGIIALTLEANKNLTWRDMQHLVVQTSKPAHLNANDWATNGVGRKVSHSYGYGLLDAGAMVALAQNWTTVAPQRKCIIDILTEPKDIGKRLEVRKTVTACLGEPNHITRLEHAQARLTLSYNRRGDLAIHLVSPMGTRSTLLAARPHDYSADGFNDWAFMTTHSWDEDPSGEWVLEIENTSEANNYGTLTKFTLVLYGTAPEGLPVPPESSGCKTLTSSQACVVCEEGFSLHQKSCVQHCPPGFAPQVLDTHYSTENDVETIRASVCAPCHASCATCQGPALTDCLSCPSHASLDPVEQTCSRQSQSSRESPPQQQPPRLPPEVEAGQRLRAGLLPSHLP
# Autophagy HCS – autophagy modulation, high-content screen. calls only at 10 µM (by protocol). 190,000 compounds, 0.98% hits. AID 463193. MEF GFP-LC3 puncta imaging; test concentration mostly 10 µM;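 active = percentage of spot-positive cells more than 3 SD above its plate mean, without a fluorescence outlier flag or 80% toxicity; inconclusive = no clear call, values can overlap the other calls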;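 note: spot-positive cell cutoff set from DMSO-treated cells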
# Dynein transport – dynein cargo transport inhibition | z-score, hits read low | AID 1381 | 3617.4 mouse cells, GR-EGFP nuclear translocation imaging; test concentration mostly 20 µM; stimulated with dexamethasone, 1 µM; stronger effect = lower value | 220,000 compounds, 0.47% hits;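 active = plate z-score of nuclear minus cytoplasmic receptor signal below a set negative limit, without overly bright fluorescence or cell loss, cut at about -3.5 in these data, passing the limit was not always enough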;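 note: z-score of nuclear minus cytoplasmic ring GR-EGFP intensity difference per well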
#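 Schedule: 48 h induction, then 1 h compound, then 30 min agonist, 37 °C. Buffer or medium: tetracycline-free induction medium containing charcoal-stripped FBS. Reagent: 1.0 µM final dexamethasone stimulus. Evaluation: nuclear versus cytoplasmic GR-EGFP signal, averaged per well. Signal: high-content fluorescence imaging after fixation.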
# TNF necrop inh – blocks TNF-alpha induced death of Jurkat FADD-/- cells | AID 463075 | Jurkat FADD-/- TNF necroptosis rescue, ATP luminescence, 24 h; 0 = TNF only, 100 = no-TNF cells | 220,000 compounds, 0.068% hits | activation (protection from cell death), % at 10 µM;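 active = activation, meaning protection from cell death, of at least 50% relative to plate controls; inactive = activation below 50%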;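 note: necroptosis triggered by 40 ng/mL TNF-alpha added together with compound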
# Starred values were filed as active, the others as inactive; i = inactive; ? = inconclusive; / = no result shown; + = active, no number.
SMILES,HSV replic up,L929 necroptosis,Furin inhibitor,Autophagy HCS,Dynein transport,TNF necrop inh
c1cnc2c(C3NCCc4c3[nH]c3ccccc43)cccc2c1 (stereo not given),i,4,-25,i,-0.13,2
CCN(CC)c1ccc(/C=C(/C#N)C(=O)NC(C)C)o1,?,9,4,i,0.8,-1
CSc1ccc(Cc2ccc(Cl)cc2Cl)nn1,i,8,-2,i,0.96,62*
CCn1cc(/C=C/C(=O)Nc2ccc(C)cc2Br)cn1,i,1,-8,i,0.23,1
OCC1(Cc2cccc(F)c2)CCN(Cc2ccc3cccc(F)c3n2)CC1,i,4,-28,+,0.18,6
CCC(C)NC(=O)COc1ccccc1[N+](=O)[O-] (stereo not given),i,1,-22,i,-0.36,2
CCOc1cc(N(CC)CC)ccc1/C=C(/C#N)c1nc2ccccc2[nH]1,/,4,4,+,3.6,-6
Cc1cc(C)n(-c2nc3ccccc3c(=O)n2OCC(=O)N(C)C)n1,i,1,-34,i,-0.28,-2
Cc1nn(-c2ccccc2)c2c1C1(C(=O)Nc3ccccc31)N1C(=N2)Sc2ccccc21 (stereo not given),i,0,-25,+,-1.4,0
Cc1cccc(C(=O)N2CCC(Cc3ccccc3)CC2)c1[N+](=O)[O-],i,1,3,i,-0.097,1
CC(=O)C1C(=O)c2c(cccc2[N+](=O)[O-])C1=Nc1ccc(S(N)(=O)=O)cc1 (stereo not given),i,29,-7,i,-0.99,-1
CCCCOc1ccc(-c2cc(C(F)(F)F)c(C#N)c(SCC(=O)O)n2)cc1,i,7,-19,+,-1,2
CCOC(=O)C1(Cc2cccc(Cl)c2)CCCN(C(=O)c2cccc(C)n2)C1 (stereo not given),i,0,-28,i,0.43,-3
N=C1C(c2nc3ccccc3s2)=C(O)CN1Cc1ccco1,i,0,-28,+,-0.93,-1
N=c1c(-c2nc3ccccc3[nH]2)cc(C(=O)c2cccs2)nn1-c1ccc(Cl)cc1,i,-1,-14,+,0.14,-7
Cc1ccc(C)c(NC(=O)c2cnn3ccccc23)c1,i,85*,-29,i,-0.17,-1
COc1ccccc1C1CC(=O)Nc2cc3c(cc21)OCCO3 (stereo not given),i,-1,14,+,1.1,-9
O=C(C1CCC(CNS(=O)(=O)c2cccc3cccnc23)CC1)N1CCc2ccccc21 (stereo not given),i,0,-15,+,0.32,-3
Cc1cc(C)n2cc(CSc3ccccn3)nc2n1,i,1,-15,+,1.2,2
CC(C)Cn1c(C(C)C)nc([N+](=O)[O-])c1S(=O)(=O)c1ccc(F)cc1,i,0,-4,i,-3.7*,-23
Cn1c(=O)c(NC2CCCCC2)c2c3c(cccc31)C(=O)c1ccccc1-2,?,0,-20,?,-6.1,2
O=C(O)CCS(=O)(=O)c1nc(-c2cccs2)cc(C(F)(F)F)n1,i,-1,-10,i,-0.17,-5
CC(=O)c1ccc(N2CCN(C(=O)C3CCC3)CC2)cc1,i,0,-10,+,0.16,0
CCCOP(=O)(OCCC)C1(Nc2ccc(C)cc2)CCCCC1,/,0,26*,i,3.1,-3
CCOC(=O)c1c(C)oc2c1c(CN1CCN(C(=O)OCC)CC1)c(O)c1ccccc12,i,2,5,i,-1.6,1
SMILES,HSV replic up,L929 necroptosis,Furin inhibitor,Autophagy HCS,Dynein transport,TNF necrop inh
O=C(c1cccc2cccc(O)c12)N1CCCCC1,i,0,-26,+,-0.98,-3
CCN(CC)c1ccc(/C=C(/C#N)c2nc3ccc(C)cc3[nH]2)c(OC(C)C)c1,/,5,-26,+,-1.8,-4
CC1=C(C#N)C(=O)NC(=O)/C1=C\c1ccc(-c2ccc(C)cc2[N+](=O)[O-])o1,i,1,-6,i,-0.31,0
CCN(CC)C(=O)c1sc2nc(-c3cccs3)cc(-c3ccc(Cl)cc3)c2c1N,i,0,-5,+,0.94,-1
COc1ccc(C2/C=C\CN(C(=O)c3ccccc3)[C@H](Cc3ccccc3)C(=O)N2Cc2ccc(F)cc2)cc1 (stereo not given in full),i,-1,-22,/,-0.52,-1
O=c1oc2ccccc2c(Nc2cccc3cccnc23)c1[N+](=O)[O-],i,-1,-6,i,0.64,-4
Cc1cccnc1Nc1nc(-c2ccc(O)cc2)cs1,i,1,-19,i,0.65,-5
CC(C)N(Cc1nc(-c2ccccc2)no1)C(=O)C(C)(C)C,i,0,-26,+,-0.97,0
Cc1ccc(-c2csc3nc4c5ccccc5c(NCCCN5CCOCC5)nn4c(=O)c23)cc1,i,40,-39,i,-0.18,-11
Cc1ccc(-n2c(N)c(-c3nc4ccccc4n3C)sc2=S)cc1,i,1,18,i,10,-1
CCC(=O)n1nc(-c2ccc(Cl)cc2)nc1NCc1ccccc1,i,1,0,+,1.8,-6
CC(C)Cn1cnc2c(c(-c3ccccc3)c(-c3ccccc3)n2Cc2ccco2)c1=N,i,1,-7,+,-1.2,-6
CCCCCC1(C(=O)OCC)CC(CSC(=N)N)OC1=O (stereo not given),i,32,-21,i,-0.48,0
Cc1nn(-c2ccccc2)c2c1C(c1ccc(O)c(O)c1)N1C(=N2)C(Nc2ccccc2)=Nc2ccccc21 (stereo not given),i,0,-22,+,-3.1,-8
CCOC(=O)C1CCN(Cc2cn(C)nc2-c2ccc(Oc3ccccc3)cc2)CC1,i,0,-15,i,-1.2,-1
COc1cccc(NC(=O)CSC2=C(C#N)C(c3ccco3)C3=C(CCCC3=O)N2)c1 (stereo not given),i,1,-17,+,0.97,-6
Nc1cc(=O)[nH]n1C1CCCCC1,i,-2,-9,+,1.5,1
CCn1c(C(=O)Nc2ccsc2C(=O)OC)cc2sc(Cl)cc21,i,1,-28,+,1.2,1
O=C1NN(c2ccc(F)cc2)C(=O)/C1=C\C=C\c1ccco1,i,0,-3,i,-1.2,0
CN1/C(=C\C(=O)Nc2ccc(Cl)cc2)C(C)(C)c2ccccc21,i,1,0,i,0.46,2
COC(=O)Nc1ccc(S(=O)(=O)N2CCCc3ccccc32)cc1,i,0,-24,+,-0.28,-7
Clc1ccc(-c2csc(=Nc3cccnc3)n2CCCn2ccnc2)cc1Cl,i,0,-14,+,0.6,-2
CC1=CC2=NC(=O)/C(=C\c3ccc(-c4ccc(Cl)cc4)o3)C(=N)N2O1,i,0,-4,+,2.4,1
